Tm data for six compounds are collected here from ChEMBL document CHEMBL1151702, “Using an aryl phenanthroimidazole moiety as a conjugated flexible intercalator to improve the hybridization efficiency of a triplex-forming oligonucleotide” (Bioorg Med Chem, 2008).

Holding throughout (assay type): nucleic-acid assay
In assay [1] the test system is Nucleic Acid. The assay is described as follows: Binding affinity to synthetic oligonucleotide ON18 at 1.0 uM at pH 6.0 by thermal denaturation study. An outline of the steps:
(§1)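 Duplex melting: complementary strands at 1.0 µM each in 20 mM sodium cacodylate, 100 mM NaCl, 10 mM MgCl₂, at the pH of the line. Annealed at 80 °C for 5 min, then cooled to 5 °C and held 30 min. UV absorbance read at 260 nm with heating at 1.0 °C/min; Tm is the maximum of the first-derivative curve.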

In assay [2] the test system is Nucleic Acid. The assay is described as follows: Binding affinity to synthetic double stranded DNA D1 at 1.5 uM at pH 6.0 by thermal denaturation study. In a few lines:
(§2)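 Parallel triplex melting: target duplex assembled from strands at 1.0 µM each, TFO third strand added at 1.5 µM. Buffer 20 mM sodium cacodylate, 100 mM NaCl, 10 mM MgCl₂, at the pH of the line. Samples heated to 80 °C for 5 min, cooled to 5 °C and held 30 min. Absorbance read at 260 nm while heating at 1.0 °C/min; Tm taken as the first-derivative maximum.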

Assay [3] deals with Nucleic Acid. The assay is described as follows: Binding affinity to synthetic double stranded DNA D4 at 1.5 uM at pH 6.0 by thermal denaturation study. An outline of the steps:
as §2

Assay [4] concerns Nucleic Acid. The assay is described as follows: Binding affinity to synthetic double stranded DNA D3 at 1.5 uM at pH 6.0 by thermal denaturation study. An outline of the steps: as §2
The test system of assay [5] is Nucleic Acid. The assay is described as follows: Binding affinity to synthetic oligonucleotide ON20 at 1.0 uM at pH 7.0 by thermal denaturation study. An outline of the steps: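 DNA/RNA antiparallel duplex: each strand at 1.0 µM in 10 mM sodium phosphate, 140 mM NaCl, 1 mM EDTA, pH 7.0. Heated to 80 °C for 5 min, cooled to 5 °C and held 30 min. Absorbance followed at 260 nm during a 1.0 °C/min temperature ramp; Tm is the first-derivative maximum.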

The test system of assay [6] is Nucleic Acid. Description: Binding affinity to synthetic double stranded DNA D2 at 1.5 uM at pH 6.0 by thermal denaturation study. In a few lines:
as §2

In assay [7] the test system is Nucleic Acid. The assay is described as follows: Binding affinity to synthetic oligonucleotide ON19 at 1.0 uM at pH 6.0 by thermal denaturation study. An outline of the steps: as §1
For assay [8], the system named is Nucleic Acid. The assay is described as follows: Binding affinity to synthetic double stranded DNA D1 at 1.5 uM at pH 7.2 by thermal denaturation study. An outline of the steps: as §2
In assay [9] the test system is Nucleic Acid. The assay is described as follows: Binding affinity to synthetic oligonucleotide ON19 at 1.0 uM at pH 7.2 by thermal denaturation study. In a few lines:
as §1

In general, Tm refers to the temperature at the midpoint of the melting transition. `Cc1cn([C@H]2C[C@H](OP(=O)(O)OC[C@H]3O[C@@H](n4ccc(N)nc4=O)C[C@@H]3OP(=O)(O)OC[C@H]3O[C@@H](n4cc(C)c(=O)[nH]c4=O)C[C@@H]3OP(=O)(O)O[C@@H](CCOc3ccc(-c4nc5c6ccccc6c6ccccc6c5[nH]4)c4ccccc34)COC[C@H]3O[C@@H](n4cc(C)c(=O)[nH]c4=O)C[C@@H]3OP(=O)(O)OC[C@H]3O[C@@H](n4cc(C)c(=O)[nH]c4=O)C[C@@H]3O[PH](O)(O)OC[C@H]3O[C@@H](n4cc(C)c(=O)[nH]c4=O)C[C@@H]3OP(=O)(O)OC[C@H]3O[C@@H](n4cc(C)c(=O)[nH]c4=O)C[C@@H]3OP(=O)(O)OC[C@H]3O[C@@H](n4cc(C)c(=O)[nH]c4=O)C[C@@H]3O)[C@@H](COC[C@H](CCOc3ccc(-c4nc5c6ccccc6c6ccccc6c5[nH]4)c4ccccc34)OP(=O)(O)O[C@H]3C[C@H](n4cc(C)c(=O)[nH]c4=O)O[C@@H]3COP(=O)(O)O[C@H]3C[C@H](n4cc(C)c(=O)[nH]c4=O)O[C@@H]3COP(=O)(O)O[C@H]3C[C@H](n4ccc(N)nc4=O)O[C@@H]3COP(=O)(O)O[C@H]3C[C@H](n4ccc(N)nc4=O)O[C@@H]3COP(=O)(O)O[C@H]3C[C@H](n4ccc(N)nc4=O)O[C@@H]3COP(=O)(O)O[C@H]3C[C@H](n4ccc(N)nc4=O)O[C@@H]3CO)O2)c(=O)[nH]c1=O`: the Tm is 20.5 °C with Nucleic Acid [1]; 46.5 °C in the assay with Nucleic Acid [2]; 17.5 °C in the assay on Nucleic Acid [3]; 33.5 °C in the assay on Nucleic Acid [4]; 42.5 °C in the assay on Nucleic Acid [5]; 24 °C in the assay on Nucleic Acid [6]. Also, the results for the Tm with Nucleic Acid [7], in the assay with Nucleic Acid [8] and in the assay with Nucleic Acid [9] were 38.5 °C, 15 °C and 38.5 °C, respectively.
As to `Cc1cn([C@H]2C[C@H](OP(=O)(O)OC[C@H]3O[C@@H](n4cc(C)c(=O)[nH]c4=O)C[C@@H]3OP(=O)(O)OC[C@H]3O[C@@H](n4cc(C)c(=O)[nH]c4=O)C[C@@H]3OP(=O)(O)OC[C@H]3O[C@@H](n4ccc(N)nc4=O)C[C@@H]3OP(=O)(O)OC[C@H]3O[C@@H](n4cc(C)c(=O)[nH]c4=O)C[C@@H]3OP(=O)(O)OC[C@H]3O[C@@H](n4cc(C)c(=O)[nH]c4=O)C[C@@H]3OP(=O)(O)OC[C@H]3O[C@@H](n4cc(C)c(=O)[nH]c4=O)C[C@@H]3O[PH](O)(O)OC[C@H]3O[C@@H](n4cc(C)c(=O)[nH]c4=O)C[C@@H]3OP(=O)(O)OC[C@H]3O[C@@H](n4cc(C)c(=O)[nH]c4=O)C[C@@H]3OP(=O)(O)OC[C@H]3O[C@@H](n4cc(C)c(=O)[nH]c4=O)C[C@@H]3O)[C@@H](COP(=O)(O)O[C@H]3C[C@H](n4ccc(N)nc4=O)O[C@@H]3COP(=O)(O)O[C@H]3C[C@H](n4ccc(N)nc4=O)O[C@@H]3COP(=O)(O)O[C@H]3C[C@H](n4ccc(N)nc4=O)O[C@@H]3COP(=O)(O)O[C@H]3C[C@H](n4ccc(N)nc4=O)O[C@@H]3COP(=O)(O)O[C@H](CO)CCOc3ccc(-c4nc5c6ccccc6c6ccccc6c5[nH]4)cc3)O2)c(=O)[nH]c1=O`, the Tm in the assay with Nucleic Acid [1] stood at 34 °C; in the assay on Nucleic Acid [2], 46 °C; in the assay with Nucleic Acid [5], 59 °C; in the assay with Nucleic Acid [7], 56.5 °C; in the assay on Nucleic Acid [8], 20.5 °C; in the assay on Nucleic Acid [9] it was 56.5 °C.
As to `Cc1cn([C@H]2C[C@H](OP(=O)(O)OC[C@H]3O[C@@H](n4cc(C)c(=O)[nH]c4=O)C[C@@H]3O[PH](O)(O)OC[C@H]3O[C@@H](n4cc(C)c(=O)[nH]c4=O)C[C@@H]3OP(=O)(O)OC[C@H]3O[C@@H](n4cc(C)c(=O)[nH]c4=O)C[C@@H]3OP(=O)(O)OC[C@H]3O[C@@H](n4cc(C)c(=O)[nH]c4=O)C[C@@H]3O)[C@@H](COC[C@H](CCOc3ccc(-c4nc5c6ccccc6c6ccccc6c5[nH]4)cc3)OP(=O)(O)O[C@H]3C[C@H](n4cc(C)c(=O)[nH]c4=O)O[C@@H]3COP(=O)(O)O[C@H]3C[C@H](n4ccc(N)nc4=O)O[C@@H]3COP(=O)(O)O[C@H]3C[C@H](n4cc(C)c(=O)[nH]c4=O)O[C@@H]3COP(=O)(O)O[C@H]3C[C@H](n4cc(C)c(=O)[nH]c4=O)O[C@@H]3COP(=O)(O)O[C@H]3C[C@H](n4cc(C)c(=O)[nH]c4=O)O[C@@H]3COP(=O)(O)O[C@H]3C[C@H](n4ccc(N)nc4=O)O[C@@H]3COP(=O)(O)O[C@H]3C[C@H](n4ccc(N)nc4=O)O[C@@H]3COP(=O)(O)O[C@H]3C[C@H](n4ccc(N)nc4=O)O[C@@H]3COP(=O)(O)O[C@H]3C[C@H](n4ccc(N)nc4=O)O[C@@H]3CO)O2)c(=O)[nH]c1=O`, the Tm worked out at 31.5 °C in the assay on Nucleic Acid [1]; 48.5 °C in the assay with Nucleic Acid [2]; 35.5 °C in the assay on Nucleic Acid [3]; 33 °C with Nucleic Acid [4]; 53 °C in the assay with Nucleic Acid [5]; 30.5 °C in the assay with Nucleic Acid [6]. Further, the Tm came to 51 °C in the assay on Nucleic Acid [7], 33.5 °C in the assay with Nucleic Acid [8] and 51 °C in the assay on Nucleic Acid [9].
As for `Cc1cn([C@H]2C[C@H](OP(=O)(O)OC[C@H]3O[C@@H](n4cc(C)c(=O)[nH]c4=O)C[C@@H]3O[PH](O)(O)OC[C@H]3O[C@@H](n4cc(C)c(=O)[nH]c4=O)C[C@@H]3OP(=O)(O)OC[C@H]3O[C@@H](n4cc(C)c(=O)[nH]c4=O)C[C@@H]3OP(=O)(O)OC[C@H]3O[C@@H](n4cc(C)c(=O)[nH]c4=O)C[C@@H]3O)[C@@H](COC[C@H](CCOc3ccc(-c4nc5c6ccccc6c6ccccc6c5[nH]4)c4ccccc34)OP(=O)(O)O[C@H]3C[C@H](n4cc(C)c(=O)[nH]c4=O)O[C@@H]3COP(=O)(O)O[C@H]3C[C@H](n4ccc(N)nc4=O)O[C@@H]3COP(=O)(O)O[C@H]3C[C@H](n4cc(C)c(=O)[nH]c4=O)O[C@@H]3COP(=O)(O)O[C@H]3C[C@H](n4cc(C)c(=O)[nH]c4=O)O[C@@H]3COP(=O)(O)O[C@H]3C[C@H](n4cc(C)c(=O)[nH]c4=O)O[C@@H]3COP(=O)(O)O[C@H]3C[C@H](n4ccc(N)nc4=O)O[C@@H]3COP(=O)(O)O[C@H]3C[C@H](n4ccc(N)nc4=O)O[C@@H]3COP(=O)(O)O[C@H]3C[C@H](n4ccc(N)nc4=O)O[C@@H]3COP(=O)(O)O[C@H]3C[C@H](n4ccc(N)nc4=O)O[C@@H]3CO)O2)c(=O)[nH]c1=O`, the Tm was determined as 19.5 °C in the assay on Nucleic Acid [1]; 38.5 °C with Nucleic Acid [2]; 26 °C with Nucleic Acid [3]; 22.5 °C in the assay on Nucleic Acid [4]; 49.5 °C in the assay on Nucleic Acid [5]; 21 °C in the assay on Nucleic Acid [6]. In addition, the figures for the Tm in the assay with Nucleic Acid [7], in the assay on Nucleic Acid [8] and in the assay on Nucleic Acid [9] were 47.5 °C, 18.5 °C and 47.5 °C, respectively.
Regarding `Cc1cn([C@H]2C[C@H](OP(=O)(O)OC[C@H]3O[C@@H](n4cc(C)c(=O)[nH]c4=O)C[C@@H]3OP(=O)(O)OC[C@H]3O[C@@H](n4cc(C)c(=O)[nH]c4=O)C[C@@H]3O[PH](O)(O)OC[C@H]3O[C@@H](n4cc(C)c(=O)[nH]c4=O)C[C@@H]3OP(=O)(O)OC[C@H]3O[C@@H](n4cc(C)c(=O)[nH]c4=O)C[C@@H]3OP(=O)(O)OC[C@H]3O[C@@H](n4cc(C)c(=O)[nH]c4=O)C[C@@H]3O)[C@@H](COC[C@@H](CCOc3ccc(-c4nc5c6ccccc6c6ccccc6c5[nH]4)c4ccccc34)OP(=O)(O)O[C@H]3C[C@H](n4ccc(N)nc4=O)O[C@@H]3COP(=O)(O)O[C@H]3C[C@H](n4cc(C)c(=O)[nH]c4=O)O[C@@H]3COP(=O)(O)O[C@H]3C[C@H](n4cc(C)c(=O)[nH]c4=O)O[C@@H]3COP(=O)(O)O[C@H]3C[C@H](n4cc(C)c(=O)[nH]c4=O)O[C@@H]3COP(=O)(O)O[C@H]3C[C@H](n4ccc(N)nc4=O)O[C@@H]3COP(=O)(O)O[C@H]3C[C@H](n4ccc(N)nc4=O)O[C@@H]3COP(=O)(O)O[C@H]3C[C@H](n4ccc(N)nc4=O)O[C@@H]3COP(=O)(O)O[C@H]3C[C@H](n4ccc(N)nc4=O)O[C@@H]3CO)O2)c(=O)[nH]c1=O`, the Tm amounted to 23 °C in the assay with Nucleic Acid [1]; 35.5 °C in the assay on Nucleic Acid [2]; 49 °C with Nucleic Acid [5]; 46 °C in the assay on Nucleic Acid [7]; 18.5 °C in the assay on Nucleic Acid [8]; 46 °C in the assay with Nucleic Acid [9].
As to `Cc1cn([C@H]2C[C@H](OP(=O)(O)OC[C@H]3O[C@@H](n4ccc(N)nc4=O)C[C@@H]3OP(=O)(O)OC[C@H]3O[C@@H](n4cc(C)c(=O)[nH]c4=O)C[C@@H]3OP(=O)(O)O[C@@H](CCOc3ccc(-c4nc5c6ccccc6c6ccccc6c5[nH]4)cc3)COC[C@H]3O[C@@H](n4cc(C)c(=O)[nH]c4=O)C[C@@H]3OP(=O)(O)OC[C@H]3O[C@@H](n4cc(C)c(=O)[nH]c4=O)C[C@@H]3O[PH](O)(O)OC[C@H]3O[C@@H](n4cc(C)c(=O)[nH]c4=O)C[C@@H]3OP(=O)(O)OC[C@H]3O[C@@H](n4cc(C)c(=O)[nH]c4=O)C[C@@H]3OP(=O)(O)OC[C@H]3O[C@@H](n4cc(C)c(=O)[nH]c4=O)C[C@@H]3O)[C@@H](COC[C@H](CCOc3ccc(-c4nc5c6ccccc6c6ccccc6c5[nH]4)cc3)OP(=O)(O)O[C@H]3C[C@H](n4cc(C)c(=O)[nH]c4=O)O[C@@H]3COP(=O)(O)O[C@H]3C[C@H](n4cc(C)c(=O)[nH]c4=O)O[C@@H]3COP(=O)(O)O[C@H]3C[C@H](n4ccc(N)nc4=O)O[C@@H]3COP(=O)(O)O[C@H]3C[C@H](n4ccc(N)nc4=O)O[C@@H]3COP(=O)(O)O[C@H]3C[C@H](n4ccc(N)nc4=O)O[C@@H]3COP(=O)(O)O[C@H]3C[C@H](n4ccc(N)nc4=O)O[C@@H]3CO)O2)c(=O)[nH]c1=O`, the Tm worked out at 37.5 °C with Nucleic Acid [1]; 51.5 °C in the assay with Nucleic Acid [2]; 42 °C in the assay with Nucleic Acid [3]; 37 °C in the assay on Nucleic Acid [4]; 49.5 °C with Nucleic Acid [5]; 35.5 °C in the assay with Nucleic Acid [6]. Moreover, the midpoint of thermal melting (Tm) turned out to be 49 °C in the assay on Nucleic Acid [7], 37 °C with Nucleic Acid [8] and 50.5 °C with Nucleic Acid [9].
